Tests used:
[1] = HPLC capacity factor (k') (artificial membrane chromatography); type: ADME
Procedure, shortened: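 Immobilized artificial membrane (IAM) column; mobile phase 10 mM sodium phosphate pH 6.4 in 25% aqueous propylene glycol, 2 mL/min. Samples at 100 µg/mL in mobile phase, UV detection 220 nm, KI as void marker. k' of each compound divided by mean k' of a reference standard injected before and after each set of five compounds; reported as relative k' (log for comparisons).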

[2] = Mean peak APTT value was evaluated on rats by intracolonic instillation of a 25% aqueous propylene glycol solution of heparin (25 mg/kg) and compound (50 mg/kg).; type: functional, Rattus norvegicus

| SMILES | Log relative k' [1] | Mean peak APTT [2] |
| --- | --- | --- |
| O=C(O)CCCCCCNC(=O)c1ccccc1O | 0.37 | 56 |
| COc1cc([N+](=O)[O-])ccc1C(=O)NCCCCCCCC(=O)O | -0.55 | 25 |
| O=C(O)CCCCCCCNC(=O)C1CCCN1 (stereo not given) | -0.28 | 25 |
| O=C(O)CCCCCCCNC(=O)c1cccc(O)c1O | 0.46 |  |
| O=C(O)CCCCCCNC(=O)C/C=C/c1ccccc1 | 0.36 | 39 |
| O=C(O)CCCCCCCNC(=O)c1ccccc1F | 0.11 | 25 |
| O=C(O)CCCCCCCNC(=O)Cc1ccccc1O | 0.12 | 21 |
| O=C(O)CCCCCCCNC(=O)C/C=C/c1ccccc1 | 0.7 | 73 |
| O=C(O)CCCCCCCNC(=O)c1ccc(Cl)cc1O | 1.43 | 94 |
| Cc1ccccc1C(=O)NCCCCCCCC(=O)O | 0.45 | 25 |
| Cc1ccc(O)c(C(=O)NCCCCCCCC(=O)O)c1 | 1.03 | 56 |
| O=C(O)CCCCCCCNC(=O)c1ccc(Cl)cc1 | 0.65 | 37 |
| O=C(O)CCCCCCCNC(=O)C1CCCCC1 | 0.15 | 34 |
| O=C(O)CCCCCCCNC(=O)c1cc([N+](=O)[O-])ccc1Cl | 0.25 | 23 |
| COc1cc(Cl)ccc1C(=O)NCCCCCCCC(=O)O | 0.79 | 75 |
| Cc1cccc(C(=O)NCCCCCCCC(=O)O)c1O | 1.23 | 27 |
| O=C(O)CCCCCCCNC(=O)c1ccccn1 | -0.52 | 23 |
| O=C(O)CCCCCCCNC(=O)c1ccccc1C(=O)O | -1 | 23 |
| O=C(O)CCCCCCCNC(=O)c1ccc(O)cc1O | 0.65 | 37 |
| O=C(O)CCCCCCCCNC(=O)C/C=C/c1ccccc1 | 0.69 | 140 |
| O=C(O)CCCCCCCNC(=O)c1cc(I)ccc1O | 1.72 | 32 |
| O=C(O)CCCCCCCNC(=O)c1ccc([N+](=O)[O-])cc1O | 1.11 | 36 |
| O=C(O)CCCCCCCNC(=O)c1ccc(F)cc1 | 0.23 | 31 |

| SMILES | Log relative k' [1] | Mean peak APTT [2] |
| --- | --- | --- |
| O=C(O)CCCCCCCNC(=O)c1ccccc1OC(F)(F)F | -0.64 | 23 |
| O=C(O)CCCCCCCNC(=O)c1ccc2ccccc2c1O | 2.1 | 31 |
| O=C(O)CCCCCCCNC(=O)c1cc(Cl)ccc1O | 0.81 | 56 |
| COc1ccccc1C(=O)NCCCCCCCC(=O)O | 0.33 | 26 |
| O=C(O)CCCCCCCNC(=O)c1cc2ccccc2cc1O | 1.7 | 71 |
| O=C(O)CCCCCCCNC(=O)c1ccccc1 | 0.09 | 21 |
| O=C(O)CCCCCCCNC(=O)c1ccccc1I | 0.35 | 22 |
| O=C(O)CNC(=O)c1ccccc1O [SALICYLURIC ACID] | -0.68 | 28 |
| Nc1ccccc1C(=O)NCCCCCCCC(=O)O | 0.02 | 24 |
| O=C(O)CCCCCCCNC(=O)c1ccccc1Br | 0.24 | 21 |
| O=C(O)CCCCCCCNC(=O)c1c(O)cccc1O | 1.12 | 42 |
| O=C(O)CCCCCCCCCCNC(=O)c1ccc2ccccc2c1O | > 2.5 | 26 |
| O=C(O)CCCCCCCNC(=O)c1cc(Br)ccc1O | 1.54 | 111 |
| O=C(O)CCNC(=O)c1ccccc1O | -0.63 | 22 |
| O=C(O)CCCCCCCNC(=O)c1cccs1 | 0.9 | 22 |
| O=C(O)CCCCCCCNC(=O)c1cccc(O)c1 | 0 | 23 |
| O=C(O)CCCCCCCCCCNC(=O)c1ccccc1O | 1.88 | 51 |
| O=C(O)CCCCCCCNC(=O)c1c(F)c(F)c(F)c(F)c1F | 0.41 | 22 |
| O=C(O)CCCCCCCNC(=O)c1cccnc1Cl | -0.53 | 30 |
| O=C(O)CCCCCCCNC(=O)c1cc2ccccc2oc1=O | 0.81 | 34 |
| COc1ccccc1C(=O)NCCCCCC(=O)O | -0.47 | 27 |
| O=C(O)CCCCCCCNC(=O)c1c(F)cccc1Cl | 0.23 | 23 |
| COc1ccccc1/C=C/CC(=O)NCCCCCCCCC(=O)O | 0.89 | 56 |

| SMILES | Log relative k' [1] | Mean peak APTT [2] |
| --- | --- | --- |
| O=C(O)CCCCCCCNC(=O)c1ccc(Br)cc1 | 0.76 | 60 |
| O=C(O)CCCCCCCNC(=O)c1cc(O)ccc1O | 0.51 | 25 |
| O=C(O)CCCCCCCNC(=O)c1ccc(I)cc1 | 0.97 | 23 |
| O=C(O)CCCCCCCCNC(=O)c1ccccc1O | 1.04 | 163 |
| O=C(O)CCCNC(=O)c1ccccc1O | -0.41 | 25 |
| O=C(O)CCCCNC(=O)c1ccccc1O | -0.18 | 26 |
| O=C(O)CCCCCCCNC(=O)c1ccccc1Cl | 0.18 | 23 |
| COc1ccc(C(=O)NCCCCCCCC(=O)O)c(O)c1 | 0.92 | 76 |
| O=C(O)CCCCCCCNC(=O)c1ccccc1O [SALCAPROZIC ACID] | 0.68 | 125 |
| O=C(O)CCCCCCCNC(=O)c1cccnc1O | 0.9 | 22 |
| O=C(O)CCCCCCCNC(=O)c1cc(O)cc(O)c1 | -0.06 | 20 |
| Cc1ccc(C(=O)NCCCCCCCC(=O)O)c(O)c1 | 1.05 | 37 |
| O=C(O)CCCCCCCNC(=O)c1cccc(I)c1 | 1.05 | 39 |
| O=C(O)CCCCCCCNC(=O)c1ccc(Cl)c([N+](=O)[O-])c1 | 0.94 | 34 |
| O=C(O)CCCCCCCNC(=O)c1ccc([N+](=O)[O-])cc1 | 0.44 | 33 |
| O=C(O)CCCCCNC(=O)c1ccc(Cl)cc1O | 0.26 | 40 |
| O=C(O)CCCCCCCCCNC(=O)c1ccccc1O | 1.43 | 153 |
| O=C(O)CCCCCCCCCCCNC(=O)c1ccccc1O | 2.32 | 44 |
| O=C(O)CCCCCCCNC(=O)c1cccc(F)c1 | 0.29 | 35 |
| O=C(O)CCCCCNC(=O)c1ccccc1O | 0.04 | 24 |
| O=C(O)CCCCCCCNC(=O)c1ccc(O)cc1 | -0.04 | 27 |
| O=C(O)CCCCCCCCCCCNC(=O)C/C=C/c1ccccc1 | 2.29 | 41 |
